ChEMBL document CHEMBL4007421, “Discovery and Preclinical Characterization of 3-((4-(4-Chlorophenyl)-7-fluoroquinoline-3-yl)sulfonyl)benzonitrile, a Novel Non-acetylenic Metabotropic Glutamate Receptor 5 (mGluR5) Negative Allosteric Modulator for Psychiatric Indications” (J Med Chem, 2017)

How the values were obtained:
[1] = Plasma concentration in ip dosed Wistar rat at anxiolytic MED administered as suspension after 75 mins during Vogel punished drinking conflict test; format: ADME, organism-based
[2] = biological target: Metabotropic glutamate receptor 5 (Homo sapiens, UniProt P41594); experiment: Negative allosteric modulation of human mGluR5a expressed in CHO cells assessed as reduction in DHPG-induced cytosolic Ca2+ influx after 10 to 20 mins by fluo-4/AM-dye based fluorometric analysis; format: functional, cell-based
[3] = tested on: Rattus norvegicus; experiment: Anxiolytic activity in ip dosed Wistar rat assessed as increase in water drinking time during punished period administered as suspension by Vogel punished drinking conflict test; format: functional; conditions: read-out: MED
How it was run: (§1)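 Vogel punished-drinking test in rats, single i.p. or p.o. dose as suspension in 5% Tween 80; plasma sampled ~45 min after i.p. or ~75 min after p.o. dosing.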

[4] = tested on: Liver; experiment: Intrinsic clearance in human liver microsomes at 2.5 uM assessed per gram of liver; format: ADME, microsome
[5] = tested on: Liver; experiment: Intrinsic clearance in rat liver microsomes at 2.5 uM assessed per gram of liver; format: ADME, microsome
[6] = tested on: Plasma; experiment: Plasma concentration in Wistar rat at 30 mg/kg, ip administered as single dose; format: ADME, organism-based; conditions: in vivo
How it was run: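 Rats dosed i.p. at 30 mg/kg. Plasma level was taken about 45 min after dosing, at the end of the Vogel session.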

[7] = biological target: Metabotropic glutamate receptor 5 (Rattus norvegicus, UniProt P31424); experiment: Displacement of [3H]M-MPEP from mGluR5 in Sprague-Dawley rat cerebrocortical membranes after 60 mins
[8] = tested on: Rattus norvegicus; experiment: Therapeutic index, ratio of MED for effect on spatial learning performance in po dosed Wistar rat by Morris water maze test to MED for anxiolytic activity in Wistar rat by Vogel punished drinking conflict test
How it was run: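 Index is the Morris water maze minimum effective dose (oral, given 1 h before the first daily trial, 4 days of 3 trials) divided by the Vogel punished drinking minimum effective dose.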

[9] = Plasma concentration in ip dosed Wistar rat at anxiolytic MED administered as suspension after 45 mins during Vogel punished drinking conflict test; format: ADME, organism-based
How it was run: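 Vehicle was a suspension containing 5% Tween 80, given i.p. at the Vogel minimum effective dose. Plasma was sampled about 45 min after dosing, right after the Vogel punished drinking test.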

[10] = tested on: Rattus norvegicus; experiment: Effect on spatial learning performance in po dosed Wistar rat measured as escape latency dosed 1 hr prior to first daily trial by Morris water maze test; format: ADME, organism-based; conditions: in vivo
How it was run: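 Morris water maze with male Harlan-Wistar rats (190–220 g): three trials a day for 4 days, hidden 10 cm platform, video tracking; 30 mg/kg p.o. in Type IV lipid formulation 1 h before first daily trial; plasma taken after last Day 4 trial; 7–17 rats/group.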

[11] = tested on: Plasma; experiment: Plasma concentration in Wistar rat at 30 mg/kg, po administered as single dose; format: ADME, organism-based; conditions: in vivo
[12] = tested on: Rattus norvegicus; experiment: Therapeutic index, ratio of plasma concentration causing effect on spatial learning performance in po dosed Wistar rat by Morris water maze test to plasma concentration causing anxiolytic activity in Wistar rat by Vogel punished drinking conflict test
How it was run: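 Index is the plasma level in rats at 30 mg/kg p.o. in the Morris water maze (sampled after the last trial on Day 4) divided by the plasma level at the Vogel minimum effective dose. Vogel plasma was sampled right after the test.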

[13] = tested on: Rattus norvegicus; experiment: Anxiolytic activity in po dosed Wistar rat assessed as increase in water drinking time during punished period administered as suspension by Vogel punished drinking conflict test; format: functional; conditions: read-out: MED; how it was run: as §1
[14] = tested on: Rattus norvegicus; experiment: Anxiolytic activity in po dosed Wistar rat assessed as reduction in freezing behavior by contextual fearing test; format: functional; conditions: read-out: MED
[15] = tested on: Rattus norvegicus; experiment: Toxicity in po dosed Harlan-Wistar rat assessed as decrease in spontaneous locomotor activity photocell-based activity monitor test; format: organism-based; conditions: in vivo
How it was run: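 Male Wistar rats were given 0, 10, 30 or 50 mg/kg p.o. Spontaneous locomotor activity (ambulatory movement) was recorded in a photocell-based activity monitor.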

[16] = tested on: Rattus norvegicus; experiment: Anxiolytic activity in po dosed Wistar rat assessed as reduction in ultrasonic vocalization; format: functional

Sequence of Metabotropic glutamate receptor 5 (Rattus norvegicus, UniProt P31424) (P31424 whole entry): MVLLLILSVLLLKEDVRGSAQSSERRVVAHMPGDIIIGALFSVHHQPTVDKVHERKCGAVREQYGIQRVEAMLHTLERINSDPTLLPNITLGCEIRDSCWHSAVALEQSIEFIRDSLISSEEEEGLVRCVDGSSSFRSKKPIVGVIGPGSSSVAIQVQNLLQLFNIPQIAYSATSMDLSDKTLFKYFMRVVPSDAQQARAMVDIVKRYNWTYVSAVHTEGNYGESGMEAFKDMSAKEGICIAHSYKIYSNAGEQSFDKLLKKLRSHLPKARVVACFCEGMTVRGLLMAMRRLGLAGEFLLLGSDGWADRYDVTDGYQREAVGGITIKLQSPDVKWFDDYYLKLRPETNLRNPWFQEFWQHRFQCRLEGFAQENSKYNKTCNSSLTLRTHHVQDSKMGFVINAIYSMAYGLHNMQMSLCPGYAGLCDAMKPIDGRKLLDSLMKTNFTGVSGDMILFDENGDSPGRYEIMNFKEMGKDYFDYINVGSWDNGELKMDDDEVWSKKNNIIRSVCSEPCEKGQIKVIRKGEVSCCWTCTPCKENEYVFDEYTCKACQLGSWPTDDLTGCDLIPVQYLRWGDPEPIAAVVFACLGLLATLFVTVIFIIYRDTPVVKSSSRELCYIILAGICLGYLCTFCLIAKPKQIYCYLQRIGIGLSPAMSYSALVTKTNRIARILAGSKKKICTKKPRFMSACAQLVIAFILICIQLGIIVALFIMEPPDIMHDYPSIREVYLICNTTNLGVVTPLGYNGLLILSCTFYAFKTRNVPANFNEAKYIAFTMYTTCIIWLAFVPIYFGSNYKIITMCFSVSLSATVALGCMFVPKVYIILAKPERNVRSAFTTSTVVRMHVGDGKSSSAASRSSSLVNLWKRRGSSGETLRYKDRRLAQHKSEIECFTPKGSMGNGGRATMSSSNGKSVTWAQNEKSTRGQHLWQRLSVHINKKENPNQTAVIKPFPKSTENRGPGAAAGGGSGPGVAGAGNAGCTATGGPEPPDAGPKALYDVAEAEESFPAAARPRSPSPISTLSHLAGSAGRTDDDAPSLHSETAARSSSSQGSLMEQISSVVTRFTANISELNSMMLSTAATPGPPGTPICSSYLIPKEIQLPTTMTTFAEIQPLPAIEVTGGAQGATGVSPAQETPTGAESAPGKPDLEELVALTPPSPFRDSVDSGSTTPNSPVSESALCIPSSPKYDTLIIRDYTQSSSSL
Sequence of Metabotropic glutamate receptor 5 (Homo sapiens, UniProt P41594) (P41594 whole entry): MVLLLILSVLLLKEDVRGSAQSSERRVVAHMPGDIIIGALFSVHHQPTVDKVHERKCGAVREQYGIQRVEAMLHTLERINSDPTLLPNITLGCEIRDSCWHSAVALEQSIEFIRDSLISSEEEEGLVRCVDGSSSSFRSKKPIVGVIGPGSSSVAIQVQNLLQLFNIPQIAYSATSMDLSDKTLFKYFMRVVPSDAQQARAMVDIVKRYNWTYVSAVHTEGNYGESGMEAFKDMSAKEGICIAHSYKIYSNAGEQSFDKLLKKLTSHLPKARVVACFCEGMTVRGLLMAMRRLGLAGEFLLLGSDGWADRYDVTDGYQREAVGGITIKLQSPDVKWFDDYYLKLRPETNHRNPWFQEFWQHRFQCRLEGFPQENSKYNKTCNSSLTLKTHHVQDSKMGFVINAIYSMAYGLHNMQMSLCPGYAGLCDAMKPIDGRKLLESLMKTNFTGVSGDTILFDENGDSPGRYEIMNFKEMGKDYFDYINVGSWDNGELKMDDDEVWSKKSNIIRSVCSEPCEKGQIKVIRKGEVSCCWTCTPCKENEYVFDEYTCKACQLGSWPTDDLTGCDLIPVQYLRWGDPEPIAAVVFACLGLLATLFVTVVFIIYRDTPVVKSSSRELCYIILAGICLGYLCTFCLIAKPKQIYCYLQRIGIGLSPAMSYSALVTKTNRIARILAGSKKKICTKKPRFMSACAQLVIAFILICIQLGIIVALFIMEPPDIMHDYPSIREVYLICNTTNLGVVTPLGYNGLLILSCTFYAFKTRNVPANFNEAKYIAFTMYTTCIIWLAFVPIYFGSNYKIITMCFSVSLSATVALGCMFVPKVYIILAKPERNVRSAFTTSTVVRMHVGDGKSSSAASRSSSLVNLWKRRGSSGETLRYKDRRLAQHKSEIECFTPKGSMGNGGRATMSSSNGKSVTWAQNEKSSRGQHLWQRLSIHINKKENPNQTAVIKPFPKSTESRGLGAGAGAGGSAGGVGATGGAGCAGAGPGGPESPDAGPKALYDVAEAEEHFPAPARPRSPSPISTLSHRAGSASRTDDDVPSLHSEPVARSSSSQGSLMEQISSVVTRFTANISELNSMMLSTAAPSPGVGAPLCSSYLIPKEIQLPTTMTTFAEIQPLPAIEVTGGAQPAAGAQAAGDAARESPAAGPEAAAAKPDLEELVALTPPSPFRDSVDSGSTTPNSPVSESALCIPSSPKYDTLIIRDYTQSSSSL

Structure (SMILES) | concentration at 1.25 h [1] [nM] | IC50 [2] [nM] | minimal effective dose [3] [mg/kg] | CLint [4] [mL/min/g] | CLint [5] [mL/min/g] | concentration [6] [nM] | Ki [7] [nM] | TI [8] | concentration at 0.75 h [9] [nM] | Activity [10] | concentration [11] [nM] | TI [12] | minimal effective dose [13] [mg/kg] | minimal effective dose [14] [mg/kg] | ED50 [15] [mg/kg] | ED50 [16] [mg/kg]
O=S(=O)(c1cc(Cl)cc(Cl)c1)c1cnc2cc(F)ccc2c1-c1ccc(F)cc1 | 165 | 25 | > 30 | 0.18 | 1.15 | – | – | – | – | – | – | – | – | – | – | –
O=S(=O)(c1ccc(F)c(F)c1)c1cnc2cc(F)ccc2c1-c1ccc(F)cc1 | – | 43 | > 30 | 0.44 | 0.67 | 247 | 19.1 | – | – | – | – | – | – | – | – | –
O=S(=O)(c1ccc(F)c(Cl)c1)c1cnc2cc(F)ccc2c1-c1ccc(F)cc1 | – | 21 | 10 | 0.69 | 0.89 | – | 5.2 | <=10 | 71 | Toxic | 968 | <=9.1 | 3 | – | – | –
O=S(=O)(c1cc(F)cc(F)c1)c1cnc2cc(F)ccc2c1-c1cccc(F)c1 | – | 74 | > 30 | 0.06 | 1.8 | 63 | 32.6 | – | – | – | – | – | – | – | – | –
O=S(=O)(c1ccc(F)c(Cl)c1)c1cnc2cc(F)ccc2c1-c1ccc(Cl)cc1 | – | 27 | 30 | 0.39 | 0.45 | – | 8.3 | 10 | 373 | Toxic | 866 | 3.9 | 3 to 10 | – | – | –
N#Cc1cccc(S(=O)(=O)c2cnc3cc(F)ccc3c2-c2ccc(F)cc2)c1 | – | 20 | 10 | 0.39 | 0.7 | – | 6.5 | 10 | 208 | Toxic | 1280 | <=8.4 | 3 to 10 | – | – | –
O=S(=O)(c1cc(F)cc(F)c1)c1cnc2cc(F)ccc2c1-c1ccc(F)cc1 | – | 25 | > 30 | 0.01 | 0.93 | 206 | 18 | – | – | – | – | – | > 10 | – | – | –
CN1C(=O)CN=C(c2ccccc2)c2cc(Cl)ccc21 [DIAZEPAM] | – | – | – | – | – | – | – | – | – | – | – | – | 2.5 | > 10 | 9.7 | 7.8
